Assay results taken from ChEMBL document CHEMBL1135649, “CycloSal-BVDUMP pronucleotides: how to convert an antiviral-inactive nucleoside analogue into a bioactive compound against EBV” (J Med Chem, 2002).

How the values were obtained:
[1] = Partition coefficient (logP); type: physicochemical; conditions: octanol/water
How it was run: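 Compound dissolved in 0.3 mL 1-octanol and shaken with 0.3 mL water by vortexing for 10 min. Phases separated by centrifugation. Each phase analysed by RP-18 HPLC with UV detection at 250 nm. P taken from the ratio of aqueous and organic peak areas.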

P3HR-1 [2] = assay: Cytotoxic concentration for inhibition of human lymphoblastoid P3HR-1 cell growth; type: functional
How it was run: (§1)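 P3HR-1 cells seeded at 2 × 10⁵ cells/mL and grown 7 days with compound at a range of concentrations. Cells counted on a particle counter. CC50 calculated as 50% inhibition of cell growth.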

Nucleic Acid = assay: Effective concentration for the inhibition of Epstein-Barr virus EBV-DNA synthesis in human lymphoblastoid P3HR-1 cells; type: functional, cell-based; conditions: human gammaherpesvirus 4, P3HR-1
How it was run: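 P3HR-1 (EBV producer) cells in RPMI-1640 with 10% heat-inactivated FCS at 36.5 °C, seeded at 10⁶ cells/mL. TPA 20 ng/mL added to induce virus production. Compound given at a range of concentrations for 7 days. DNA extracted and 10 μg used for slot blot hybridization with a digoxigenin-labeled EBV BamHI-W probe, chemiluminescence and densitometry. EC50 obtained by regression against untreated cells.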

P3HR-1 [3] = assay: Cytotoxic concentration for the inhibition of P3HR-1 cell growth; type: functional; conditions: Homo sapiens; how it was run: as §1
[4] = Selectivity as the ratio of CC50 value to that of EC50 value.; type: functional
How it was run: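 Ratio CC50/EC50, both in P3HR-1 cells over 7 days at varied concentrations. EC50: cells seeded at 10⁶ cells/mL, induced with TPA 20 ng/mL; EBV DNA in 10 μg total DNA by slot blot with digoxigenin-labeled BamHI-W probe, chemiluminescence and densitometry; regression against untreated cells. CC50: growth from 2 × 10⁵ cells/mL, cells counted with a particle counter.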

[5] = Selectivity index as the ratio of CC50 value to that of EC50 value.; type: functional
How it was run: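 Selectivity index is CC50 (μM)/EC50 (μM). CC50 is for P3HR-1 growth over 7 days, read by cell count. EC50 is for EBV DNA synthesis in TPA-induced P3HR-1 cells over 7 days, read by slot blot.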

SMILES | logP [1] | CC50 (P3HR-1 [2]) [µM] | EC50 (Nucleic Acid) [µM] | CC50 (P3HR-1 [3]) [µM] | Selectivity [4] | SI [5]
Cc1cccc2c1OP(=O)(OC[C@H]1O[C@@H](n3cc(/C=C/Br)c(=O)[nH]c3=O)C[C@@H]1OC(=O)[C@@H]1CCCN1)OC2 (stereo partly specified) | -0.4 | 36 | ≥ 138 |  |  | 
Nc1nc2c(ncn2COCCO)c(=O)[nH]1 [ACYCLOVIR] |  |  | 6.75 | 392 | 58 | 
CCC(C)[C@H](N)C(=O)O[C@H]1C[C@H](n2cc(/C=C/Br)c(=O)[nH]c2=O)O[C@@H]1COP1(=O)OCc2cccc(C)c2O1 (stereo partly specified) | -0.02 | 78 | > 135 |  |  | 
Cc1cccc2c1OP(=O)(OC[C@H]1O[C@@H](n3cc(/C=C/Br)c(=O)[nH]c3=O)C[C@@H]1OC(=O)[C@H](N)Cc1ccccc1)OC2 (stereo partly specified) | 0.5 | 66 | 46.5 |  |  | 1.4
Cc1cccc2c1OP(=O)(OC[C@H]1O[C@@H](n3cc(/C=C/Br)c(=O)[nH]c3=O)C[C@@H]1OC(=O)[C@H](N)CC(C)C)OC2 (stereo partly specified) | 0.4 | 65 | > 135 |  |  | 
Cc1cc(C)c2c(c1)COP(=O)(OC[C@H]1O[C@@H](n3cc(/C=C/Br)c(=O)[nH]c3=O)C[C@@H]1O)O2 (stereo partly specified) | 2.2 | 143 | 14.4 |  |  | 9.9
O=c1[nH]c(=O)n([C@H]2C[C@H](O)[C@@H](CO)O2)cc1/C=C/Br [BRIVUDINE] | 0.33 |  | > 300 | 225 |  | 
Cc1cccc2c1OP(=O)(OC[C@H]1O[C@@H](n3cc(/C=C/Br)c(=O)[nH]c3=O)C[C@@H]1OC(=O)[C@@H](N)Cc1ccccc1)OC2 (stereo partly specified) | 0.5 | 35 | ≥ 129 |  |  | 
CCC(C)[C@@H](N)C(=O)O[C@H]1C[C@H](n2cc(/C=C/Br)c(=O)[nH]c2=O)O[C@@H]1COP1(=O)OCc2cccc(C)c2O1 (stereo partly specified) | -0.02 | 37 | > 135 |  |  | 
CC(C)(C)c1cccc2c1OP(=O)(OC[C@H]1O[C@@H](n3cc(/C=C/Br)c(=O)[nH]c3=O)C[C@@H]1O)OC2 (stereo partly specified) | 2.9 | 80 | 32.5 |  |  | 2.5
CCCCCCC(=O)O[C@H]1C[C@H](n2cc(/C=C/Br)c(=O)[nH]c2=O)O[C@@H]1COP1(=O)OCc2cccc(C)c2O1 (stereo partly specified) | 2.6 |  | > 163 | > 326 |  | 
Cc1cccc2c1OP(=O)(OC[C@H]1O[C@@H](n3cc(/C=C/Br)c(=O)[nH]c3=O)C[C@@H]1OC(=O)[C@@H](N)CC(C)C)OC2 (stereo partly specified) | 0.4 | 45 | 23 |  |  | 2
Cc1cccc2c1OP(=O)(OC[C@H]1O[C@@H](n3cc(/C=C/Br)c(=O)[nH]c3=O)C[C@@H]1O)OC2 (stereo partly specified) | 1.9 | 122 | 4.11 |  |  | 30
Cc1cccc2c1OP(=O)(OC[C@H]1O[C@@H](n3cc(/C=C/Br)c(=O)[nH]c3=O)C[C@@H]1OC(=O)[C@@H](N)C(C)C)OC2 (stereo partly specified) | -0.1 | 47 | 81.8 |  |  | 0.6
CC(=O)O[C@H]1C[C@H](n2cc(/C=C/Br)c(=O)[nH]c2=O)O[C@@H]1COP1(=O)OCc2cccc(C)c2O1 (stereo partly specified) | 2.2 | 109 |  |  |  | 
COc1ccc2c(c1)COP(=O)(OC[C@H]1O[C@@H](n3cc(/C=C/Br)c(=O)[nH]c3=O)C[C@@H]1O)O2 (stereo partly specified) | 1.6 | 137 | 3.35 |  |  | 41
O=c1[nH]c(=O)n([C@H]2C[C@H](O)[C@@H](COP3(=O)OCc4cc(Cl)ccc4O3)O2)cc1/C=C/Br (stereo partly specified) | 1.8 | 80 | 25.8 |  |  | 3.1
Cc1cccc2c1OP(=O)(OC[C@H]1O[C@@H](n3cc(/C=C/Br)c(=O)[nH]c3=O)C[C@@H]1OC(=O)[C@H]1CCCN1)OC2 (stereo partly specified) | -0.4 | 38 | ≥ 138 |  |  | 
Cc1cccc2c1OP(=O)(OC[C@H]1O[C@@H](n3cc(/C=C/Br)c(=O)[nH]c3=O)C[C@@H]1OC(=O)CC(C)C)OC2 (stereo partly specified) | 2.4 | 104 | > 171 |  |  | 
O=c1[nH]c(=O)n([C@H]2C[C@H](O)[C@@H](COP3(=O)OCc4ccccc4O3)O2)cc1/C=C/Br (stereo partly specified) | 1.5 | 92 | 12.3 |  |  | 7.5
Cc1cccc2c1OP(=O)(OC[C@H]1O[C@@H](n3cc(/C=C/Br)c(=O)[nH]c3=O)C[C@@H]1OC(=O)[C@H](N)C(C)C)OC2 (stereo partly specified) | -0.1 | 80 | > 137 |  |  | 
CC(=O)CCC(=O)O[C@H]1C[C@H](n2cc(/C=C/Br)c(=O)[nH]c2=O)O[C@@H]1COP1(=O)OCc2cccc(C)c2O1 (stereo partly specified) | 2.3 | 152 | > 163 |  |  | 
CCCCCCCCCCC(=O)O[C@H]1C[C@H](n2cc(/C=C/Br)c(=O)[nH]c2=O)O[C@@H]1COP1(=O)OCc2cccc(C)c2O1 (stereo partly specified) | 2.8 |  | > 149 | > 299 |  | 
Cc1cccc2c1OP(=O)(OC[C@H]1O[C@@H](n3cc(/C=C/Br)c(=O)[nH]c3=O)C[C@@H]1OC(=O)CN)OC2 (stereo partly specified) | -0.8 | 93 | 43.5 |  |  | 2.1
